Data reported in PMC5189718 (Journal of the American Chemical Society, 2016).
Values joined by “and” are separate entries in the source; they are usually repeats but may differ in a detail not shown here. Equal values may be shown once.

Columns and labels:
[1] = target: human mu-opioid receptor (hMOR) (Homo sapiens, UniProt P35372); experiment: G protein BRET functional assay at hMOR; assay type: cell-based; conditions: for maximal efficacy (Emax) relative to DAMGO: G protein BRET, agonist mode; for EC50: read-out: EC50 ± SEM (agonist activity), G protein BRET, HEK cells, mean ± SEM, n ≥ 3
hDOR [2] = target: T1, hDOR (Homo sapiens, UniProt P41143); experiment: Radioligand binding at hDOR; conditions: read-out: Ki ± SEM, n ≥ 3
hMOR [3] = target: T2, hMOR (Homo sapiens, UniProt P35372); experiment: β-arrestin recruitment BRET assay at hMOR; assay type: cell-based; conditions: β-arrestin-2 BRET, in the presence of GRK2
mouse MOR (mMOR) = mouse MOR (mMOR) (Mus musculus, UniProt P42866); experiment: G protein BRET functional assay at mouse MOR; assay type: cell-based
hKOR [4] = target: T3, hKOR (Homo sapiens, UniProt P41145); experiment: G protein BRET functional assay at hKOR; assay type: cell-based; conditions: for IC50: read-out: IC50 ± SEM (antagonist activity), inhibition of a reference agonist (U-50,488); for agonist activity: concentrations up to 100 µM
Outline: (§1)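 HEK cells expressing the human receptor, co-transfected with Gα fused to an RLuc8 donor and Gγ fused to an mVenus acceptor. Receptor activation separates the G protein subunits, so the BRET signal falls. Agonist mode gives EC50 and Emax. Antagonist mode gives IC50 for inhibition of a reference agonist, and pA2 from Schild analysis. Values are mean ± SEM, n ≥ 3.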

hDOR [5] = target: T1, hDOR; experiment: G protein BRET functional assay at hDOR; assay type: cell-based; conditions: for IC50: read-out: IC50 ± SEM (antagonist activity), inhibition of a reference agonist; for agonist activity: concentrations up to 100 µM
Outline: as §1

hMOR [6] = target: T2, hMOR; experiment: Radioligand binding at hMOR; conditions: read-out: Ki ± SEM, n ≥ 3
rodent opioid receptors = experiment: G protein BRET functional assays using rodent opioid receptors; assay type: cell-based; conditions: rodent receptors (mouse or rat)
hKOR [7] = target: T3, hKOR; experiment: Radioligand binding at hKOR; conditions: read-out: Ki ± SEM, n ≥ 3

T1 sequence (P41143 whole entry): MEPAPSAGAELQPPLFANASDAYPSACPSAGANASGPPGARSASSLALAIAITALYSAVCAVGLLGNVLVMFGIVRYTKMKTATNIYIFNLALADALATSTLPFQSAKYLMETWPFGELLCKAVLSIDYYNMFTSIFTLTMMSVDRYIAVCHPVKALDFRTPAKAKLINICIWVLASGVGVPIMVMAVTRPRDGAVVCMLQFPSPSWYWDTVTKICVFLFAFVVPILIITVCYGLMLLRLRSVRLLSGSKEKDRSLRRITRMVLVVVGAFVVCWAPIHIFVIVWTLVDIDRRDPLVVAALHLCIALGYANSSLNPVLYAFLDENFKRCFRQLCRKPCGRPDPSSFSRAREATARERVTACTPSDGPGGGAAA
T3 sequence (P41145 whole entry, the tested form may be a part): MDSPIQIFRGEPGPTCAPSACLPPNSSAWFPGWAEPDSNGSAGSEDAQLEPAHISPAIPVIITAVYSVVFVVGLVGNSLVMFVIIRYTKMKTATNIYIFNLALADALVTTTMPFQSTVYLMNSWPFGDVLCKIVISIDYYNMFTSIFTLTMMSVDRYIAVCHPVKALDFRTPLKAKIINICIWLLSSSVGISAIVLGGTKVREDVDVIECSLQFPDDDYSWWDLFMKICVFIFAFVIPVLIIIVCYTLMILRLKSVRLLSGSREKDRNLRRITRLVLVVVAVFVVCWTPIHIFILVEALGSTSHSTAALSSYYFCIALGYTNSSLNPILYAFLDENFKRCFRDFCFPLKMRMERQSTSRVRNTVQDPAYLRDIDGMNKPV
Sequence of human mu-opioid receptor (hMOR) (P35372 whole entry): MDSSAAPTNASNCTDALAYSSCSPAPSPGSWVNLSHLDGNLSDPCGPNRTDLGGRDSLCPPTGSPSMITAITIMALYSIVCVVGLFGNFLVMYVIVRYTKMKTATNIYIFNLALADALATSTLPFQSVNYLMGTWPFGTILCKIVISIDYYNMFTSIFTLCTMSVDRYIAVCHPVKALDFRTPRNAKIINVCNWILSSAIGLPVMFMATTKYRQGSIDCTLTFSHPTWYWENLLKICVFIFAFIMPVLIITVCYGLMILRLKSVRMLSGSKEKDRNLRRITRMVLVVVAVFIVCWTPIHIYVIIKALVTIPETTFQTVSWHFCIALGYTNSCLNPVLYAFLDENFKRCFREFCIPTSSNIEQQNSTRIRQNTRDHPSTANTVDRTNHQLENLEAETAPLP
T2 sequence (P35372 whole entry): as above
Sequence of mouse MOR (mMOR) (P42866 whole entry): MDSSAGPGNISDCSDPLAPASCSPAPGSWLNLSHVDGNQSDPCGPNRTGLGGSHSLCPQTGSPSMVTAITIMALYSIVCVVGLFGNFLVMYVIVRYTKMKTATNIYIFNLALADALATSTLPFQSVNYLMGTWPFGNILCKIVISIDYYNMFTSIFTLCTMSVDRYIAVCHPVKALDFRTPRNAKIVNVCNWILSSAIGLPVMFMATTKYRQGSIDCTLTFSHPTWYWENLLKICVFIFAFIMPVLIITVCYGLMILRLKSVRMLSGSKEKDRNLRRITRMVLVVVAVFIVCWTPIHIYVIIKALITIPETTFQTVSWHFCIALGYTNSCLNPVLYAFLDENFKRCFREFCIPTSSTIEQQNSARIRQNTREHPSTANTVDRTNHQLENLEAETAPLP

## CC[C@@H]1CN2CCc3c([nH]c4cccc(O)c34)[C@@H]2C[C@@H]1/C(=C\OC)C(=O)OC [Compound 1]
[1]
  maximal efficacy (Emax) relative to DAMGO: 29%
  EC50: 0.681 ± 0.379 µM

## CC[C@@H]1CN2CC[C@@]3(O)C(=Nc4cccc(OC)c43)[C@@H]2C[C@@H]1/C(=C\OC)C(=O)OC [Compound 7-OH, 7-hydroxymitragynine]
hDOR [2]
  Ki: 0.219 ± 0.041 µM
hMOR [3]
  β-arrestin recruitment: no measurable β-arrestin binding
Mouse MOR (mMOR)
  agonist activity at mMOR: retains its agonist activity
hKOR [4]; competitive antagonism
  pA2 (Schild analysis): 490 ± 131 nM
  pA2 determined from Schild analysis: 0.49 µM
hKOR [4]
  IC50: 7.9 µM
hDOR [5]
  IC50: > 10 µM

## CO/C=C(/C(=O)OC)[C@@H]1CCN2CCc3c([nH]c4cccc(OC)c34)[C@@H]2C1 [Compound 3, desethylmitragynine]
[1]
  maximal efficacy (Emax) relative to DAMGO: 59%
  EC50: 12 ± 7.6 µM

## C=C[C@H]1CN2CCc3c([nH]c4cccc(OC)c34)[C@@H]2C[C@@H]1/C(=C\OC)C(=O)OC [paynantheine]
[1]; concentrations up to 100 µM
  agonist activity: no measurable agonist activity
[1]; read-out: IC50 ± SEM (antagonist activity), inhibition of a reference agonist, n ≥ 3
  IC50: 2.2 µM
hDOR [2]
  Ki: > 10 µM
hKOR [4]
  agonist activity: no measurable agonist activity
hDOR [5]
  agonist activity: no measurable agonist activity
hMOR [6]
  Ki: 0.41 ± 0.152 µM
Rodent opioid receptors
  agonist or antagonist activity at rodent opioid receptors: no notable agonist or antagonist activity

## mitragynine
hDOR [2]
  Ki: > 10 µM
hKOR [4]; competitive antagonism
  pA2 determined from Schild analysis: 1.4 ± 0.40 µM and 1.4 µM
hKOR [4]
  IC50: 8.5 µM
hDOR [5]
  antagonist activity at hDOR: very low potency
  IC50: > 10 µM
Rodent opioid receptors
  agonist or antagonist activity at rodent opioid receptors: no agonist activity
hKOR [7]
  Ki: 0.772 ± 0.207 µM

## CC[C@H]1CN2CCc3c([nH]c4cccc(OC)c34)[C@@H]2C[C@@H]1/C(=C\OC)C(=O)OC [speciogynine]
hDOR [2]
  Ki: > 10 µM
hKOR [4]
  agonist activity: no measurable agonist activity
  IC50: > 10 µM
hDOR [5]
  agonist activity: no measurable agonist activity
  IC50: > 10 µM
Rodent opioid receptors
  agonist or antagonist activity at rodent opioid receptors: no notable agonist or antagonist activity

## CCC1CN2CCc3c([nH]c4cccc(OC)c34)C2CC1C(=COC)C(=O)OC (single isomer, unassigned; (+)) [(+)-mitragynine]
hKOR [4]; G protein BRET, agonist mode
  Emax: 31%

## CC[C@@H]1CN2CCc3c([nH]c4cccc(OC)c34)[C@H]2C[C@@H]1/C(=C\OC)C(=O)OC [speciociliatine]
hDOR [2]
  Ki: > 10 µM
hKOR [4]
  agonist activity: no measurable agonist activity
  IC50: > 10 µM
hDOR [5]
  agonist activity: no measurable agonist activity
  IC50: > 10 µM
Rodent opioid receptors
  agonist or antagonist activity at rodent opioid receptors: no notable agonist or antagonist activity
